Source: ChEMBL document CHEMBL2057149 (J Med Chem, 2012)
The source made the active and inactive calls. The calls are words filed in the database; no cut-off is given here.

Legend:
[1] = target: Fibroblast growth factor 1 (Homo sapiens, UniProt P05230); experiment: Binding affinity to FGF-1 by surface plasmon resonance assay
Procedure, shortened: (§1)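 Solution-affinity SPR on heparin-coated CM4 chips. FGF-1 measured in HBS-EP (10 mM HEPES pH 7.4, 150 mM NaCl, 3.0 mM EDTA, 0.005% polysorbate 20); FGF-2 measured in HBS-EP with 300 mM NaCl. Kd is the average of at least duplicate measurements ± SD.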

[2] = target: Fibroblast growth factor 2 (Homo sapiens, UniProt P09038); experiment: Binding affinity to FGF-2 by surface plasmon resonance assay; procedure, shortened: as §1
Heparanase = target: T1, Heparanase (Homo sapiens, UniProt Q9Y251); experiment: Inhibition of human recombinant heparanase after 2 to 24 hrs by WST1 dye based fondaparinux assay
T1 sequence (Q9Y251 whole entry): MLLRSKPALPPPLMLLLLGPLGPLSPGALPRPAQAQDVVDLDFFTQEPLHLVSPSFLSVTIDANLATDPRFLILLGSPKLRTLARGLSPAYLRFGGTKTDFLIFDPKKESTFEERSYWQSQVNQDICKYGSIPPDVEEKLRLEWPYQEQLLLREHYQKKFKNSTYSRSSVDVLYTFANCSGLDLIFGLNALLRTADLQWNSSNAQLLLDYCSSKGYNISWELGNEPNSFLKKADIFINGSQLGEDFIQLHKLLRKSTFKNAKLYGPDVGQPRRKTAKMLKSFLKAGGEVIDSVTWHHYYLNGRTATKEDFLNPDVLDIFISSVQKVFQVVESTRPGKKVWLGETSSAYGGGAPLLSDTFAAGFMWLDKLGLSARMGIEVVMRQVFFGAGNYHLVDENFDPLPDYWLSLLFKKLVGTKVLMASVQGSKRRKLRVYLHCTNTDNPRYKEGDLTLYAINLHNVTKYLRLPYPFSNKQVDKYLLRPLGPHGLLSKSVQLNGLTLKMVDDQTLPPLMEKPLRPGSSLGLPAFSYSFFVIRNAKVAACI

HUVEC [3] = experiment: Antiangiogenic activity in FGF1-stimulated HUVEC cells after 72 hrs by CellTiter assay; format: functional, cell-based; settings: Homo sapiens
HUVEC [4] = experiment: Antiangiogenic activity in FGF2-stimulated HUVEC cells after 72 hrs by CellTiter assay; format: functional, cell-based; settings: Homo sapiens
HUVEC [5] = experiment: Antiangiogenic activity in VEGF-stimulated HUVEC cells after 72 hrs by CellTiter assay; format: functional, cell-based; settings: Homo sapiens
HMVEC [6] = experiment: Antiangiogenic activity in FGF1-stimulated HMVEC cells after 72 hrs by CellTiter assay; format: functional, cell-based; settings: Homo sapiens
HMVEC [7] = experiment: Antiangiogenic activity in FGF2-stimulated HMVEC cells after 72 hrs by CellTiter assay; format: functional, cell-based; settings: Homo sapiens
HMVEC [8] = experiment: Antiangiogenic activity in VEGF-stimulated HMVEC cells after 72 hrs by CellTiter assay; format: functional, cell-based; settings: Homo sapiens
Plasma [9] = experiment: Anticoagulant activity in pooled human plasma assessed as activated partial thromboplastin time at 0.1 mg/ml; format: ADME, cell-free
Procedure, shortened: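 APTT of pooled normal human plasma measured with compound at 0–100 μg/mL in PBS on a ball coagulameter, using unfractionated heparin as the reference. Normal range 26–36 s; coefficient of variation 2% at 36 s and 5–7% at 90 s or above. Values are the mean of two determinations.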

Plasma [10] = experiment: Anticoagulant activity in pooled human plasma assessed as prolongation of the recalcification time at 0.1 mg/ml by Heptest assay; format: ADME, cell-free
Procedure, shortened: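 Heptest clotting time in pooled normal human plasma; normal range 13–20 s. Values are the mean of two determinations.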

[11] = target: Vascular endothelial growth factor A (Homo sapiens) (UniProt P15692); experiment: Binding affinity to VEGF by surface plasmon resonance assay
HUVEC [12] = experiment: Antiangiogenic activity in HUVEC cells assessed as inhibition of tube formation at 10 uM after 18 hrs by matrigel assay; format: functional; settings: Homo sapiens
Procedure, shortened: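 HUVECs (passage 4 or 5, 70–80% confluent) suspended at 4 × 10⁵/mL in EGM2 with all supplements except heparin, mixed 1:1 with compound (final 10, 50 or 100 μM) in triplicate. Plated on growth factor-reduced Matrigel for 18 h. Branching nodes joining ≥3 tubules counted manually by phase-contrast microscopy. Reported as % inhibition versus untreated cells.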

Fibroblast growth factor 2, sequence (P09038 143-288 limits assumed): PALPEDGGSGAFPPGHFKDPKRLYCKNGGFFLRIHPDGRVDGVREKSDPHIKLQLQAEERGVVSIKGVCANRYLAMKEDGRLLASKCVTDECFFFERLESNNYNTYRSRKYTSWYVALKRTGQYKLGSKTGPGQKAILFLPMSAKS
Fibroblast growth factor 1, sequence (P05230 whole entry): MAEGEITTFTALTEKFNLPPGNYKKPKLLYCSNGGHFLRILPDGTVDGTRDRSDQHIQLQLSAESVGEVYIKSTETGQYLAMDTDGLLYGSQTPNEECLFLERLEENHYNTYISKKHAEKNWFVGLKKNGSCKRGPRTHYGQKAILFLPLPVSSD

| Structure (SMILES) | Kd [1] [nM] | Kd [2] [nM] | Ki (Heparanase) [nM] | IC50 (HUVEC [3]) [nM] | IC50 (HUVEC [4]) [nM] | IC50 (HUVEC [5]) [nM] | Activity (HMVEC [6]) | Activity (HMVEC [7]) | Activity (HMVEC [8]) | APTT (Plasma [9]) [s] | Time (Plasma [10]) [s] | Kd [11] [nM] | inhibition at 10 µM (HUVEC [12]) [%] |
| --- | --- | --- | --- | --- | --- | --- | --- | --- | --- | --- | --- | --- | --- |
| CC(C)CCC[C@@H](C)[C@H]1CC[C@H]2[C@@H]3CC[C@H]4C[C@@H](O[C@H]5O[C@H](COS(=O)(=O)[O-])[C@@H](OS(=O)(=O)[O-])[C@H](O[C@H]6O[C@H](COS(=O)(=O)[O-])[C@@H](OS(=O)(=O)[O-])[C@H](O[C@H]7O[C@H](COS(=O)(=O)[O-])[C@@H](OS(=O)(=O)[O-])[C@H](OS(=O)(=O)[O-])[C@@H]7OS(=O)(=O)[O-])[C@@H]6OS(=O)(=O)[O-])[C@@H]5OS(=O)(=O)[O-])CC[C@]4(C)[C@H]3CC[C@]12C.[Na+].[Na+].[Na+].[Na+].[Na+].[Na+].[Na+].[Na+].[Na+].[Na+] | 16 | 490 | 10.5 | 2500 | 1800 | 1700 | Active | Active | Active | 58.5 | 24.2 | 90 | – |
| CC(C)CCC[C@@H](C)[C@H]1CC[C@H]2[C@@H]3CC[C@H]4C[C@@H](OCc5cn(CCCO[C@H]6O[C@H](COS(=O)(=O)[O-])[C@@H](OS(=O)(=O)[O-])[C@H](OS(=O)(=O)[O-])[C@@H]6O[C@H]6O[C@H](COS(=O)(=O)[O-])[C@@H](OS(=O)(=O)[O-])[C@H](O[C@H]7O[C@H](COS(=O)(=O)[O-])[C@@H](OS(=O)(=O)[O-])[C@H](O[C@H]8O[C@H](COS(=O)(=O)[O-])[C@@H](OS(=O)(=O)[O-])[C@H](O[C@H]9O[C@H](COS(=O)(=O)[O-])[C@@H](OS(=O)(=O)[O-])[C@H](OS(=O)(=O)[O-])[C@@H]9OS(=O)(=O)[O-])[C@@H]8OS(=O)(=O)[O-])[C@@H]7OS(=O)(=O)[O-])[C@@H]6OS(=O)(=O)[O-])nn5)CC[C@]4(C)[C@H]3CC[C@]12C.[Na+].[Na+].[Na+].[Na+].[Na+].[Na+].[Na+].[Na+].[Na+].[Na+].[Na+].[Na+].[Na+].[Na+].[Na+].[Na+] | 0.24 | 39 | 5.5 | 990 | 390 | 220 | Active | Active | Active | 63.3 | 29.6 | 1.04 | – |
| CCCCCCCCCCCCCCCCCC(=O)NCCCO[C@@H]1O[C@H](COS(=O)(=O)[O-])[C@@H](O[C@H]2O[C@H](COS(=O)(=O)[O-])[C@@H](O[C@H]3O[C@H](COS(=O)(=O)[O-])[C@@H](O[C@H]4O[C@H](COS(=O)(=O)[O-])[C@@H](OS(=O)(=O)[O-])[C@H](OS(=O)(=O)[O-])[C@H]4OS(=O)(=O)[O-])[C@H](OS(=O)(=O)[O-])[C@H]3OS(=O)(=O)[O-])[C@H](OS(=O)(=O)[O-])[C@H]2OS(=O)(=O)[O-])[C@H](OS(=O)(=O)[O-])[C@H]1OS(=O)(=O)[O-].[Na+].[Na+].[Na+].[Na+].[Na+].[Na+].[Na+].[Na+].[Na+].[Na+].[Na+].[Na+].[Na+] | – | – | – | – | 800 | – | Active | Active | Active | 65.8 | 32.2 | 14 | > 80 |
| CC(C)CCC[C@@H](C)[C@H]1CC[C@H]2[C@@H]3CC[C@H]4C[C@@H](O[C@H]5O[C@H](COS(=O)(=O)[O-])[C@@H](OS(=O)(=O)[O-])[C@H](OS(=O)(=O)[O-])[C@@H]5O[C@H]5O[C@H](COS(=O)(=O)[O-])[C@@H](OS(=O)(=O)[O-])[C@H](O[C@H]6O[C@H](COS(=O)(=O)[O-])[C@@H](OS(=O)(=O)[O-])[C@H](OS(=O)(=O)[O-])[C@@H]6OS(=O)(=O)[O-])[C@@H]5OS(=O)(=O)[O-])CC[C@]4(C)[C@H]3CC[C@]12C.[Na+].[Na+].[Na+].[Na+].[Na+].[Na+].[Na+].[Na+].[Na+].[Na+] | 18.5 | 631 | 6.4 | 4400 | 2270 | 1000 | Active | Active | Active | 50.7 | 27.3 | 319 | – |
| CC(=O)O[C@H]1C[C@H]2[C@@H](CC[C@H]3C[C@@H](OS(=O)(=O)[O-])CC[C@@]32C)[C@@H]2CC[C@H]([C@H](C)CCC(=O)N[C@@H]3O[C@H](COS(=O)(=O)[O-])[C@@H](O[C@H]4O[C@H](COS(=O)(=O)[O-])[C@@H](O[C@H]5O[C@H](COS(=O)(=O)[O-])[C@@H](O[C@H]6O[C@H](COS(=O)(=O)[O-])[C@@H](OS(=O)(=O)[O-])[C@H](OS(=O)(=O)[O-])[C@H]6OS(=O)(=O)[O-])[C@H](OS(=O)(=O)[O-])[C@H]5OS(=O)(=O)[O-])[C@H](OS(=O)(=O)[O-])[C@H]4OS(=O)(=O)[O-])[C@H](OS(=O)(=O)[O-])[C@H]3OS(=O)(=O)[O-])[C@@]12C.[Na+].[Na+].[Na+].[Na+].[Na+].[Na+].[Na+].[Na+].[Na+].[Na+].[Na+].[Na+].[Na+].[Na+] | 1.25 | 50 | 20 | > 50000 | > 50000 | > 50000 | Active | Active | Active | 41 | 26.8 | 7.95 | – |
| CC(C)CCC[C@@H](C)[C@H]1CC[C@H]2[C@@H]3CC[C@H]4C[C@@H](OCc5cn([C@@H]6O[C@H](COS(=O)(=O)[O-])[C@@H](O[C@@H]7O[C@H](COS(=O)(=O)[O-])[C@H](OS(=O)(=O)[O-])[C@H](OS(=O)(=O)[O-])[C@H]7OS(=O)(=O)[O-])[C@H](OS(=O)(=O)[O-])[C@H]6OS(=O)(=O)[O-])nn5)CC[C@]4(C)[C@H]3CC[C@]12C.[Na+].[Na+].[Na+].[Na+].[Na+].[Na+].[Na+] | 610 | 1800 | 30 | 2700 | 2430 | 2620 | Active | Active | Active | 39.6 | 25.3 | 1600 | – |
| CC(C)CCC[C@@H](C)[C@H]1CC[C@H]2[C@@H]3CC[C@H]4C[C@@H](OCc5cn(CCCO[C@H]6O[C@H](COS(=O)(=O)[O-])[C@@H](OS(=O)(=O)[O-])[C@H](OS(=O)(=O)[O-])[C@@H]6O[C@H]6O[C@H](COS(=O)(=O)[O-])[C@@H](OS(=O)(=O)[O-])[C@H](O[C@H]7O[C@H](COS(=O)(=O)[O-])[C@@H](OS(=O)(=O)[O-])[C@H](OS(=O)(=O)[O-])[C@@H]7OS(=O)(=O)[O-])[C@@H]6OS(=O)(=O)[O-])nn5)CC[C@]4(C)[C@H]3CC[C@]12C.[Na+].[Na+].[Na+].[Na+].[Na+].[Na+].[Na+].[Na+].[Na+].[Na+] | 22.6 | 480 | 8.5 | 3800 | 1700 | 2100 | Active | Active | Active | 73.3 | 33.1 | 460 | – |
